Assay results as given in ChEMBL document CHEMBL5058577, “EUbOPEN Chemogenomics Library 2 (Multiplex)” (2022).

Tested on: HEK-293T
Assay: Multiplex assay against HEK293T
Assay type: toxicity, cell-based
Settings: human
Method in brief: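 With compound added, live cells were imaged on a CQ1 microscope at 37°C and 5% CO2; staining with Hoechst33342, BioTracker Green Microtubule Cytoskeleton Dye, MitoTracker Red and Annexin V Alexa Fluor 680 had been done at seeding. The CellPathfinder machine-learning gating scheme split cells into Hoechst high-intensity objects or normal cells, normal cells into healthy, pyknosed or fragmented nuclei, and pyknosed cells into mitotic or apoptotic. The tubulin, mitochondrial-mass and membrane-permeability phenotypes are per cents of healthy-nucleus cells.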

[1] = 12 h, 1 µM, compound concentration 1 uM, replicate 1
[2] = 12 h, 1 µM, compound concentration 1 uM, replicate 2
[3] = 12 h, 10 µM, compound concentration 10 uM, replicate 1
[4] = 12 h, 10 µM, compound concentration 10 uM, replicate 2
[5] = 24 h, 1 µM, compound concentration 1 uM, replicate 1
[6] = 24 h, 1 µM, compound concentration 1 uM, replicate 2
[7] = 24 h, 10 µM, compound concentration 10 uM, replicate 1
[8] = 24 h, 10 µM, compound concentration 10 uM, replicate 2
[9] = 48 h, 1 µM, compound concentration 1 uM, replicate 1
[10] = 48 h, 1 µM, compound concentration 1 uM, replicate 2
[11] = 48 h, 10 µM, compound concentration 10 uM, replicate 1
[12] = 48 h, 10 µM, compound concentration 10 uM, replicate 2

## COc1ccc2c(c1OCc1ccccc1)C[C@@H](C(=O)O)N(C(=O)C(c1ccccc1)c1ccccc1)C2 [OLODANRIGAN]
[1]
  Population Apoptotic (%): 39%
  Population Fragmented Nuclei (%): 6%
  Population Healthy Nuclei (%): 82%
  Population Hoechst High Intensity Objects (%): 7%
  Population Membrane Permeable-Phenotype (%): 0%
  Population Mitochondria Different-Phenotype (%): 44%
  Population Mitotic Cells (%): 60%
  Population Normal (%): 92%
  Population Pyknosed Nuclei (%): 11%
  Population Tubulin-Different-Phenotype (%): 21%
  Total Cell Count: 419
[2]
  Population Apoptotic (%): 43%
  Population Fragmented Nuclei (%): 7%
  Population Healthy Nuclei (%): 81%
  Population Mitochondria Different-Phenotype (%): 48%
  Population Mitotic Cells (%): 56%
  Population Pyknosed Nuclei (%): 10%
  Population Tubulin-Different-Phenotype (%): 17%
  Total Cell Count: 409
[3]
  Population Apoptotic (%): 45%
  Population Fragmented Nuclei (%): 6%
  Population Healthy Nuclei (%): 81%
  Population Hoechst High Intensity Objects (%): 6%
  Population Membrane Permeable-Phenotype (%): 0%
  Population Mitochondria Different-Phenotype (%): 42%
  Population Mitotic Cells (%): 54%
  Population Normal (%): 93%
  Population Pyknosed Nuclei (%): 12%
  Population Tubulin-Different-Phenotype (%): 35%
  Total Cell Count: 389
[4]
  Population Apoptotic (%): 44%
  Population Fragmented Nuclei (%): 4%
  Population Healthy Nuclei (%): 83%
  Population Hoechst High Intensity Objects (%): 3%
  Population Mitochondria Different-Phenotype (%): 58%
  Population Mitotic Cells (%): 55%
  Population Normal (%): 96%
  Population Tubulin-Different-Phenotype (%): 27%
  Total Cell Count: 368
[5]
  Population Apoptotic (%): 46%
  Population Fragmented Nuclei (%): 11%
  Population Healthy Nuclei (%): 78%
  Population Hoechst High Intensity Objects (%): 3%
  Population Membrane Permeable-Phenotype (%): 0%
  Population Mitochondria Different-Phenotype (%): 24%
  Population Mitotic Cells (%): 53%
  Population Normal (%): 96%
  Population Pyknosed Nuclei (%): 10%
  Population Tubulin-Different-Phenotype (%): 15%
  Total Cell Count: 614
[6]
  Population Apoptotic (%): 19%
  Population Fragmented Nuclei (%): 10%
  Population Healthy Nuclei (%): 81%
  Population Hoechst High Intensity Objects (%): 6%
  Population Membrane Permeable-Phenotype (%): 1%
  Population Mitochondria Different-Phenotype (%): 30%
  Population Mitotic Cells (%): 80%
  Population Normal (%): 93%
  Population Pyknosed Nuclei (%): 8%
  Population Tubulin-Different-Phenotype (%): 14%
  Total Cell Count: 521
[7]
  Population Apoptotic (%): 40%
  Population Fragmented Nuclei (%): 7%
  Population Healthy Nuclei (%): 78%
  Population Hoechst High Intensity Objects (%): 6%
  Population Membrane Permeable-Phenotype (%): 0%
  Population Mitochondria Different-Phenotype (%): 34%
  Population Mitotic Cells (%): 59%
  Population Normal (%): 93%
  Population Pyknosed Nuclei (%): 13%
  Population Tubulin-Different-Phenotype (%): 32%
  Total Cell Count: 456
[8]
  Population Apoptotic (%): 43%
  Population Fragmented Nuclei (%): 10%
  Population Healthy Nuclei (%): 79%
  Population Mitochondria Different-Phenotype (%): 57%
  Population Mitotic Cells (%): 56%
  Population Pyknosed Nuclei (%): 9%
  Population Tubulin-Different-Phenotype (%): 28%
  Total Cell Count: 414
[9]
  Population Apoptotic (%): 26%
  Population Fragmented Nuclei (%): 13%
  Population Healthy Nuclei (%): 80%
  Population Hoechst High Intensity Objects (%): 2%
  Population Membrane Permeable-Phenotype (%): 0%
  Population Mitochondria Different-Phenotype (%): 15%
  Population Mitotic Cells (%): 73%
  Population Normal (%): 97%
  Population Pyknosed Nuclei (%): 5%
  Population Tubulin-Different-Phenotype (%): 11%
  Total Cell Count: 1083
[10]
  Population Apoptotic (%): 22%
  Population Fragmented Nuclei (%): 15%
  Population Healthy Nuclei (%): 79%
  Population Mitochondria Different-Phenotype (%): 18%
  Population Mitotic Cells (%): 77%
  Population Tubulin-Different-Phenotype (%): 10%
  Total Cell Count: 818
[11]
  Population Apoptotic (%): 32%
  Population Fragmented Nuclei (%): 12%
  Population Healthy Nuclei (%): 78%
  Population Hoechst High Intensity Objects (%): 5%
  Population Membrane Permeable-Phenotype (%): 0%
  Population Mitochondria Different-Phenotype (%): 22%
  Population Mitotic Cells (%): 67%
  Population Normal (%): 94%
  Population Pyknosed Nuclei (%): 8%
  Population Tubulin-Different-Phenotype (%): 15%
  Total Cell Count: 659
[12]
  Population Apoptotic (%): 39%
  Population Healthy Nuclei (%): 80%
  Population Hoechst High Intensity Objects (%): 6%
  Population Mitochondria Different-Phenotype (%): 32%
  Population Mitotic Cells (%): 60%
  Population Normal (%): 93%
  Population Pyknosed Nuclei (%): 7%
  Population Tubulin-Different-Phenotype (%): 18%
  Total Cell Count: 534

## CCCCCCNC(=O)Nc1ccc(S(=O)(=O)Nc2ccc(CCNC[C@H](O)COc3ccc(O)cc3)cc2)cc1 [L-755507]
[1]
  Population Apoptotic (%): 35%
  Population Fragmented Nuclei (%): 8%
  Population Healthy Nuclei (%): 84%
  Population Hoechst High Intensity Objects (%): 7%
  Population Membrane Permeable-Phenotype (%): 0%
  Population Mitochondria Different-Phenotype (%): 39%
  Population Mitotic Cells (%): 64%
  Population Normal (%): 92%
  Population Pyknosed Nuclei (%): 7%
  Population Tubulin-Different-Phenotype (%): 28%
  Total Cell Count: 494
[2]
  Population Apoptotic (%): 31%
  Population Fragmented Nuclei (%): 6%
  Population Healthy Nuclei (%): 83%
  Population Mitochondria Different-Phenotype (%): 64%
  Population Mitotic Cells (%): 68%
  Population Pyknosed Nuclei (%): 10%
  Population Tubulin-Different-Phenotype (%): 32%
  Total Cell Count: 403
[3]
  Population Apoptotic (%): 58%
  Population Fragmented Nuclei (%): 10%
  Population Healthy Nuclei (%): 74%
  Population Hoechst High Intensity Objects (%): 17%
  Population Membrane Permeable-Phenotype (%): 0%
  Population Mitochondria Different-Phenotype (%): 69%
  Population Mitotic Cells (%): 41%
  Population Normal (%): 82%
  Population Pyknosed Nuclei (%): 14%
  Population Tubulin-Different-Phenotype (%): 68%
  Total Cell Count: 384
[4]
  Population Apoptotic (%): 71%
  Population Fragmented Nuclei (%): 8%
  Population Healthy Nuclei (%): 79%
  Population Hoechst High Intensity Objects (%): 7%
  Population Mitochondria Different-Phenotype (%): 87%
  Population Mitotic Cells (%): 28%
  Population Normal (%): 92%
  Population Pyknosed Nuclei (%): 11%
  Population Tubulin-Different-Phenotype (%): 61%
  Total Cell Count: 341
[5]
  Population Apoptotic (%): 19%
  Population Fragmented Nuclei (%): 9%
  Population Healthy Nuclei (%): 80%
  Population Hoechst High Intensity Objects (%): 5%
  Population Membrane Permeable-Phenotype (%): 0%
  Population Mitochondria Different-Phenotype (%): 20%
  Population Mitotic Cells (%): 80%
  Population Normal (%): 94%
  Population Pyknosed Nuclei (%): 9%
  Population Tubulin-Different-Phenotype (%): 20%
  Total Cell Count: 634
[6]
  Population Apoptotic (%): 30%
  Population Fragmented Nuclei (%): 11%
  Population Hoechst High Intensity Objects (%): 4%
  Population Mitochondria Different-Phenotype (%): 42%
  Population Mitotic Cells (%): 70%
  Population Normal (%): 95%
  Population Pyknosed Nuclei (%): 7%
  Population Tubulin-Different-Phenotype (%): 22%
  Total Cell Count: 547
[7]
  Population Apoptotic (%): 26%
  Population Fragmented Nuclei (%): 8%
  Population Healthy Nuclei (%): 80%
  Population Hoechst High Intensity Objects (%): 14%
  Population Membrane Permeable-Phenotype (%): 0%
  Population Mitochondria Different-Phenotype (%): 59%
  Population Mitotic Cells (%): 73%
  Population Normal (%): 85%
  Population Pyknosed Nuclei (%): 11%
  Population Tubulin-Different-Phenotype (%): 42%
  Total Cell Count: 461
[8]
  Population Apoptotic (%): 48%
  Population Fragmented Nuclei (%): 7%
  Population Healthy Nuclei (%): 83%
  Population Hoechst High Intensity Objects (%): 9%
  Population Mitochondria Different-Phenotype (%): 68%
  Population Mitotic Cells (%): 51%
  Population Normal (%): 90%
  Population Pyknosed Nuclei (%): 9%
  Population Tubulin-Different-Phenotype (%): 51%
  Total Cell Count: 402
[9]
  Population Apoptotic (%): 10%
  Population Fragmented Nuclei (%): 12%
  Population Healthy Nuclei (%): 81%
  Population Hoechst High Intensity Objects (%): 3%
  Population Membrane Permeable-Phenotype (%): 2%
  Population Mitochondria Different-Phenotype (%): 16%
  Population Mitotic Cells (%): 89%
  Population Normal (%): 96%
  Population Pyknosed Nuclei (%): 6%
  Population Tubulin-Different-Phenotype (%): 15%
  Total Cell Count: 1052
[10]
  Population Apoptotic (%): 15%
  Population Fragmented Nuclei (%): 13%
  Population Healthy Nuclei (%): 80%
  Population Hoechst High Intensity Objects (%): 5%
  Population Mitochondria Different-Phenotype (%): 24%
  Population Mitotic Cells (%): 84%
  Population Normal (%): 94%
  Population Tubulin-Different-Phenotype (%): 20%
  Total Cell Count: 775
[11]
  Population Apoptotic (%): 46%
  Population Fragmented Nuclei (%): 15%
  Population Healthy Nuclei (%): 75%
  Population Hoechst High Intensity Objects (%): 11%
  Population Membrane Permeable-Phenotype (%): 1%
  Population Mitochondria Different-Phenotype (%): 36%
  Population Mitotic Cells (%): 53%
  Population Normal (%): 88%
  Population Pyknosed Nuclei (%): 9%
  Population Tubulin-Different-Phenotype (%): 32%
  Total Cell Count: 598
[12]
  Population Apoptotic (%): 65%
  Population Fragmented Nuclei (%): 13%
  Population Healthy Nuclei (%): 80%
  Population Hoechst High Intensity Objects (%): 8%
  Population Membrane Permeable-Phenotype (%): 0%
  Population Mitochondria Different-Phenotype (%): 47%
  Population Mitotic Cells (%): 34%
  Population Normal (%): 91%
  Population Pyknosed Nuclei (%): 5%
  Population Tubulin-Different-Phenotype (%): 39%
  Total Cell Count: 596
